In PubChem BioAssay AID1235 (PCMD, 2008):
Among all 62,000 compounds or so, about 50 (0.08%) were called active.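 How the source made its calls: active means inhibition above 30% in each of the two pooled mixtures holding the compound, so the lower value exceeds 30%; inactive means the rest.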 The list comes from a sample in which actives are over-represented; it also holds similar structures and randomly drawn compounds.

Assay: blockers of serum C3 deposition on LPS – biochemical, ELISA, human serum, orthogonally pooled compounds, primary screen (AID 1235);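 further: 0% = serum in Mg-EGTA without compound and 100% = EDTA serum blank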
Conditions: Human serum alternative complement pathway, LPS-coated ELISA, tested in compound mixtures, at 5 µM, hits give high values
In short: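 Medium: diluted human serum in Mg2+-EGTA GVB++. Assay system: human serum complement alternative pathway, C3 deposition onto LPS. Also added: Plate-bound LPS. Technique: Anti-C3 ELISA, OD 450 nm. Measure: percent inhibition. Incubation: 1 h at 37 °C. Dosing: 5 µM each compound, pools of ten, 50 µM per pool.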
In the case of CSCCC(NC(=O)C1CCC(C)CC1)C(=O)NCc1ccco1 (centres undefined), the inhibition is reported as 11.6% (inactive). In the case of N#C/C=C\Oc1ccc(Cl)cc1N, the inhibition is reported as -1.31% (inactive). With CCOC(=O)C1(C(F)(F)F)N=C(N(C)C)OC(N(C)C)=N1 the inhibition was 23.1% (inactive). In the case of Cc1noc(C)c1CSc1nnc2ccc3ccccc3n12, the inhibition is reported as 9.95% (inactive). For O=C(CN1CCN(c2nc(-c3ccccc3)cs2)CC1)NCc1ccc2c(c1)OCO2, the inhibition was 13.6% (inactive). In the case of CCOCCCNC(=O)Cc1cc(=O)[nH]c(=O)[nH]1, the inhibition is reported as 26.3% (inactive). In the case of CC(C)(C)c1cc(CN2CCN(CCC#N)CC2)cc(C(C)(C)C)c1O, the inhibition is reported as -7.06% (inactive). In the case of Cn1c(SCc2c(F)cccc2Cl)nnc1-c1cnccn1, the inhibition is reported as -5.66% (inactive). For CC(=O)O[C@]1(C(C)=O)CC[C@H]2[C@@H]3C=C(C)C4=CC(=O)CC[C@]4(C)[C@H]3CC[C@@]21C, the inhibition was 9.71% (inactive). For CCNS(=O)(=O)c1ccc(NC(=O)Nc2cccc(OC)c2)cc1, the inhibition was 27.3% (inactive). For O=C(CSc1nc2cc3c(cc2c(=O)n1CCC1=CCCCC1)OCO3)NCc1ccco1, the inhibition was 15.2% (inactive). In the case of CC(=O)NC(Cc1ccc(F)cc1)C(=O)O (centres undefined), the inhibition is reported as 10.5% (inactive). With CCOC(=O)c1ccc(NC(=O)CSc2nnc(COc3ccccc3OC)n2C)cc1 the inhibition was 7.25% (inactive). For O=C(CC(NCCN1CCOCC1)C(=O)O)Nc1cccc(Cl)c1 (centres undefined), the inhibition was -2.21% (inactive). For COc1cccc(Oc2ccc(N)cc2)c1, the inhibition was 5.52% (inactive). With Fc1ccccc1OCCSc1nc2ccccc2o1 the inhibition was -8.88% (inactive). For CCCN1C2=C(C(=O)CCC2)C(c2ccc(O)c(Br)c2)C2=C1CCCC2=O, the inhibition was 3.41% (inactive). For CCOC(=O)c1sc(=S)n(-c2cccc(OC)c2)c1N, the inhibition was 5.37% (inactive). In the case of O=C(c1cccc2ccccc12)N1CCN(c2ccccc2F)CC1, the inhibition is reported as 18.4% (inactive). In the case of Cc1ccc2nc(S(=O)(=O)O)[nH]c2c1, the inhibition is reported as -4.08% (inactive). In the case of Cc1ccc(C2CC(c3cccc(Br)c3)n3nc(N)nc3N2)cc1 (centres undefined), the inhibition is reported as 11.6% (inactive). For S=C1SCN(CCN2CCOCC2)CN1Cc1ccccc1, the inhibition was 16% (inactive). In the case of CCCS(=O)(=O)N1CCCC(C(=O)N2CCN(c3ccccc3)CC2)C1 (centres undefined), the inhibition is reported as 4.18% (inactive). For CC(C)CCNC(=O)CN(C(=O)Cn1nnc(-c2ccc(F)cc2)n1)C1CCCC1, the inhibition was 0.465% (inactive). For O=C(Cn1nc(Cc2cccnc2)c2ccccc2c1=O)NCC1COc2ccccc2O1 (centres undefined), the inhibition was 15.7% (inactive). With Cc1ccc(NC(=O)CCNS(=O)(=O)c2ccc3c(c2)oc(=O)n3C)cc1C the inhibition was 15.7% (inactive). With C=CCN1C(=O)C(O)(CC(=O)c2ccc(Cl)cc2)c2ccccc21 (centres undefined) the inhibition was 8.76% (inactive). For Cc1nc2nc(CSc3nc4ccccc4s3)cc(=O)n2[nH]1, the inhibition was 8.57% (inactive). For Cc1nn(C(=O)c2ccoc2C)c(N)c1-c1ccccc1, the inhibition was 10.4% (inactive). For CCNC(=O)N1CCNC(=O)C1CC(=O)Nc1ccc(C(=O)OCC)cc1 (centres undefined), the inhibition was -0.745% (inactive). With O=C(CSc1nc2ccccc2[nH]1)c1cccs1 the inhibition was 12.6% (inactive). In the case of Cc1ccc(Oc2ccc(N)cc2)cc1, the inhibition is reported as -0.695% (inactive). With O=C(NCc1ccc2c(c1)OCO2)C1CCCN(S(=O)(=O)c2cccs2)C1 (centres undefined) the inhibition was 7.05% (inactive). With c1c2c(cc3sc(N4CCCCC4)nc13)OCCO2 the inhibition was -3.86% (inactive). For Cc1onc(-c2ccccc2Cl)c1C(=O)NCCn1ccc2ccccc21, the inhibition was 7.02% (inactive). For CCOC(=O)c1oc2ccccc2c1NC(=O)c1cccs1, the inhibition was 0.31% (inactive). With CCCCCn1c(SCCC(C)C)nc2c1c(=O)[nH]c(=O)n2C the inhibition was 4.81% (inactive). In the case of COC(=O)c1cc(Cl)c(NC(=O)c2ccco2)cc1OC, the inhibition is reported as 13% (inactive). For CCOc1ccccc1NC(=O)CCc1ccc(C)o1, the inhibition was 9.69% (inactive). For CCc1nnc(NC(=O)CSc2nnc(-c3ccncc3)n2Cc2ccccc2)s1, the inhibition was 6.79% (inactive). With O=C1OC(NC(=O)c2ccccc2)C(N2CCOCC2)=C1Cl (centres undefined) the inhibition was 18.5% (inactive). In the case of CC(C)OCCCNC(=O)C1CC(=O)N(C2CCCCCCC2)C1 (centres undefined), the inhibition is reported as 16.3% (inactive). For FC(F)(F)c1nnc2sc(-c3ccco3)nn12, the inhibition was 7.12% (inactive). In the case of O=C(CCOc1ccccc1)NCc1ccccc1, the inhibition is reported as 12.9% (inactive). With O=C1c2cccnc2C(=O)N1Cc1cccs1 the inhibition was 14.6% (inactive). In the case of Cc1c(C(=O)N2CC(C)OC(C)C2)sc2nc(-c3ccccc3)cn12 (centres undefined), the inhibition is reported as 11% (inactive). For COc1ccc(CC(=O)Nc2c3c(nn2-c2cccc(Cl)c2)CS(=O)C3)cc1 (centres undefined), the inhibition was 11.2% (inactive). For Cc1ccc(-c2nc(CS(=O)CC(=O)NC3CCCC3)c(C)o2)cc1 (centres undefined), the inhibition was 10.5% (inactive). With CC1CCCN(C(=O)Cn2c(=O)oc3ccccc32)C1 (centres undefined) the inhibition was -0.77% (inactive). For CC1(C)SC2c3ccccc3C(=O)N2[C@@H]1C(=O)NCc1ccco1 (some centres undefined), the inhibition was -5.49% (inactive). With Cc1nc2ncnn2c(C)c1CCC(=O)N1CCN(C(=O)c2ccco2)CC1 the inhibition was 1.46% (inactive). For Cc1c(C(=O)N2CCCc3ccccc32)sc2nc(-c3ccccc3)cn12, the inhibition was 16% (inactive). For O=C1CC2(CCCCC2)Oc2ccc(OCC(=O)N3CCOCC3)cc21, the inhibition was 9.94% (inactive). With CSc1nnc2c(n1)OC(c1cn(C)c3ccccc13)N(C(C)=O)c1ccccc1-2 (centres undefined) the inhibition was 12.4% (inactive). For COC(=O)C(C)n1cnc2c(nnn2-c2cccc(Cl)c2)c1=O (centres undefined), the inhibition was 7.95% (inactive). With CCOC(=O)C(CCOc1cccc(CC)c1)C(=O)OCC the inhibition was 9.83% (inactive). With Cc1cccc(N=C2NC(=O)CS2)c1C the inhibition was 4.01% (inactive). In the case of CCOC(=O)Cn1c(=O)oc2cc(S(=O)(=O)NCC3CCCO3)ccc21 (centres undefined), the inhibition is reported as 15% (inactive). For COC(=O)c1ccc(N(CC(=O)NC2CCCC2)C(=O)CNC(=O)c2ccco2)cc1, the inhibition was 13.6% (inactive). In the case of O=C(NCc1cccnc1)c1cn(-c2ccccc2)nc1-c1cccs1, the inhibition is reported as 0.865% (inactive). With O=C(OCc1cc2ccccc2[nH]c1=O)c1cccnc1 the inhibition was 1.83% (inactive). In the case of CC(=O)C1C(c2cccc(Oc3ccccc3)c2)NC(=O)NC1(O)C(F)(F)F (centres undefined), the inhibition is reported as 6.73% (inactive). For CC12CCC(C(=O)N3CCN(c4ncccn4)CC3)(c3nc4ccccc4nc31)C2(C)C (centres undefined), the inhibition was 20.7% (inactive). With COc1ccc(OC)c(NC(=O)CC(Cc2ccccc2OC)C(=O)O)c1 (centres undefined) the inhibition was 6.63% (inactive). With CCOc1ccc(CNC(=O)C2CC(=O)N(C3CCCC3)C2)cc1OC (centres undefined) the inhibition was 18.4% (inactive). For CCn1c(SCC(=O)Nc2nc3ccc(OC)cc3s2)nnc1-c1ccoc1C, the inhibition was 4.77% (inactive). For O=C(c1ccc(O)cc1)c1ccc(C(=O)O)c(C(=O)O)c1, the inhibition was -8.85% (inactive). For O=C(NCCCN1CCN(c2ccccc2F)CC1)C1CCC(=O)N1C1CCCCC1 (centres undefined), the inhibition was 1.73% (inactive). With Cc1ccccc1CSc1nnc(-c2ccccn2)n1N the inhibition was 12.7% (inactive). In the case of CC1(C)C(=O)C2(CCCCC2)C(=O)OC1c1cccs1 (centres undefined), the inhibition is reported as 15.8% (inactive). For COc1ccccc1N1CCN(CCCCOc2ccc(F)cc2)CC1, the inhibition was 0.215% (inactive). With CCOc1ccc(NC(=O)CC2NCCNC2=O)cc1 (centres undefined) the inhibition was 2.46% (inactive). For Cc1ccc(-c2csc3nnc(SCC(=O)NCc4ccco4)n23)cc1, the inhibition was 2.88% (inactive). With CCC1C(C#N)=C(SC)NC2=C1C(=O)CC(C)(C)C2 (centres undefined) the inhibition was 29.5% (inactive). With O=C(c1cc(-c2ccc(O)cc2)on1)N1CCCc2ccccc21 the inhibition was 9.64% (inactive). In the case of COc1ccc(-c2nnn(CC(=O)N(CCO)C(C(=O)NC3CCCC3)c3ccc(F)cc3)n2)cc1 (centres undefined), the inhibition is reported as 3.14% (inactive). In the case of COc1ccccc1CNC(=O)C1CCCN(S(=O)(=O)c2cccc3cccnc23)C1 (centres undefined), the inhibition is reported as 5.61% (inactive). In the case of CC1C=CCC2C(=O)N(c3cccc(C(=O)N4CCCCCC4)c3)C(=O)C12 (centres undefined), the inhibition is reported as 19% (inactive). For CS(=O)(=O)N(CC(=O)NCc1ccco1)c1ccc2c(c1)OCO2, the inhibition was -0.135% (inactive). With Cc1cc(N(C)C)cc(C)[n+]1[O-] the inhibition was 13.5% (inactive). For CCn1c(SCC(=O)Nc2ccccc2F)nc2c(c1=O)SC(C)C2 (centres undefined), the inhibition was -1.83% (inactive). In the case of COc1ccc(-c2nc(CS(=O)CC(=O)NCc3cccnc3)c(C)o2)cc1OC (centres undefined), the inhibition is reported as 10.4% (inactive). With OC(COc1ccccc1)Cn1cc(Br)cn1 (centres undefined) the inhibition was 3.79% (inactive). In the case of Cc1ccc(N2C(=O)CC(NCc3ccc4c(c3)OCO4)C2=O)cc1Cl (centres undefined), the inhibition is reported as 24.4% (inactive). For CCc1c(C)nc2ncnn2c1N1CCC(C(=O)NCc2ccc3c(c2)OCO3)CC1, the inhibition was 20.2% (inactive). In the case of CCOC(=O)C1CCN(C(=O)CSc2cc(=O)n(C)c3ccccc23)CC1, the inhibition is reported as 7.27% (inactive). For C=C(C)Cn1c(N2CCCC2)nc2c1c(=O)[nH]c(=O)n2C, the inhibition was 13.6% (inactive). With O=C(CC1Nc2ccccc2NC1=O)Nc1ccccc1 (centres undefined) the inhibition was -0.205% (inactive). In the case of O=C(CC1NCCNC1=O)Nc1ccc(Oc2ccccc2)cc1 (centres undefined), the inhibition is reported as 32.3% (active). In the case of CCCNC(=O)Nc1ccccc1C(=O)Nc1ccc(OC)cc1, the inhibition is reported as 6.47% (inactive). For CC1CCc2c(sc(NC(=O)c3ccc(Cn4cc(Br)cn4)o3)c2C(N)=O)C1 (centres undefined), the inhibition was 8.16% (inactive). In the case of CC1(C)CC(=O)C=C(NCc2ccncc2)C1, the inhibition is reported as -1.25% (inactive). With Cc1cccc(N2CCN(C(=O)c3cc4c(=O)[nH]c5ccccc5c4n3C)CC2)c1C the inhibition was 8.97% (inactive). With CCCCCN(C(=O)NC(=O)Nc1ccccc1C)S(C)(=O)=O the inhibition was 18.8% (inactive).
